Test: Toxicity liver stage against HepG2, at 10uM
Type: cell-based
Set-up: test concentration 10 uM, cell line HepG2-A16-CD81EGFP
Settings: human, HepG2-A16-CD81EGFP cells; read-out: INHIBITION
Outline: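 Uninfected HepG2-A16-CD81EGFP cells, 3 × 10^3 per well, 1536-well, plated on prespotted compound at 10 μM final, parasite-free screening media added to match infected plates; puromycin 10 μM positive, DMSO 0.5% negative; run in parallel with 48 h PbLuc assay at 37 °C, 5% CO2; viability by CellTiter-Glo luminescence, normalized to controls.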

## c1cc(-c2noc([C@@H]3CCCN3C3CCC3)n2)cc(N2CCCC2)n1
  cytotoxicity at 10 µM: 5.94%

## COc1ccc(C2OC(COc3ccc(C)cc3)=NN2C(C)=O)cc1 (stereo unspecified)
  cytotoxicity at 10 µM: -6.19%

## CS(=O)(=O)N1CCN(C(=O)c2cc(-c3ccc(Br)s3)n[nH]2)CC1
  cytotoxicity at 10 µM: -7.62%

## Cc1cc(C)n(CCN2CCN(C(=O)c3ccc(Br)o3)CC2)n1
  cytotoxicity at 10 µM: -8.46%

## Cc1c(Cl)cccc1S(=O)(=O)N1CCC2(CC1)OCCS2
  cytotoxicity at 10 µM: 4.19%

## Cc1cccc(CC(=O)Nc2cnn(C3CCOC3)c2)c1 (stereo unspecified)
  cytotoxicity at 10 µM: -0.813%

## Cc1ccccc1NC(=O)N1CC[C@@H]2CN(CC(C)C)S(=O)(=O)[C@@H]2CC1
  cytotoxicity at 10 µM: -0.567%

## Cc1ccc(C(=O)N2C[C@@H]3CN(c4ncccn4)C[C@@H]3C2)cc1
  cytotoxicity at 10 µM: 9.34%

## CN(C)CC(=O)N1CCC2(CC1)COCCN(c1ncccn1)C2
  cytotoxicity at 10 µM: 5.38%

## O=C(CC1CC1)N1Cc2nccn2CC(Cn2ncccc2=O)C1 (stereo unspecified)
  cytotoxicity at 10 µM: 7.04%

## Cn1cc(CN2CCC3(CC2)CN(C(=O)c2cnccn2)CCO3)cn1
  cytotoxicity at 10 µM: -5.49%

## O=C(C1CCOC1)N1CCc2ncnc(C3CC3)c2CC1 (stereo unspecified)
  cytotoxicity at 10 µM: -2.62%

## Cn1cc(I)c(C(=O)NC2CCCC2)n1
  cytotoxicity at 10 µM: 5.53%

## COc1ncnc2c1CCN(c1cc(C(F)(F)F)ncn1)CC2
  cytotoxicity at 10 µM: -1.42%

## O=C(C1=CCCC1)N1CCO[C@H]2[C@@H](OCC3CC3)CC[C@@H]21
  cytotoxicity at 10 µM: -5.66%

## Cc1nn(C)cc1CN(C)C(=O)c1cccnc1
  cytotoxicity at 10 µM: 0.992%

## Cc1cc(-c2ccc(=O)n(CCNC(=O)C3CCCCC3)n2)c(C)o1
  cytotoxicity at 10 µM: -3.73%

## COc1cc(CN2CC[C@H](NC(C)=O)[C@@H](O)CC2)ccc1F
  cytotoxicity at 10 µM: -9.19%

## Cc1csc(Nc2nccnc2C2CCCN2CC(N)=O)n1 (stereo unspecified)
  cytotoxicity at 10 µM: -20.8%

## O=C(O)c1ccccc1-c1ccc(CN2CC(O)C2)cc1
  cytotoxicity at 10 µM: -0.363%

## CC(NC1(CNS(=O)(=O)N(C)C)CCCC1)c1ccccc1 (stereo unspecified)
  cytotoxicity at 10 µM: -5.01%

## O=C(CCC(=O)Nc1ccccc1)NCC(=O)c1ccc(F)cc1F
  cytotoxicity at 10 µM: -0.493%

## NC(=O)CN(Cc1ncc(-c2ccc(F)cc2)o1)C1CCCC1
  cytotoxicity at 10 µM: -6.19%

## COc1ccc(CNCC2CN(C3CC3)CCO2)cc1OC (stereo unspecified)
  cytotoxicity at 10 µM: -17%

## CCc1nc(CCNC(=O)NC2CCC(=O)N(C)C2)sc1C (stereo unspecified)
  cytotoxicity at 10 µM: 2.78%

## CCC(C)(CNC(=O)c1ccon1)NC(=O)c1ccon1 (stereo unspecified)
  cytotoxicity at 10 µM: -0.903%

## CCOC(=O)c1c(NC(=O)CN2CCN(C(C)=O)CC2)sc(C)c1C
  cytotoxicity at 10 µM: 1.15%

## CCCc1noc(CCC(=O)N2CCCC2Cn2cc(C)cn2)n1 (stereo unspecified)
  cytotoxicity at 10 µM: -1.11%

## Fc1ccc(CNCCn2cccn2)c(F)c1
  cytotoxicity at 10 µM: 8.59%

## COc1ccc2c(c1)CCCN(C(C)C(=O)N1CCCC1)C2 (stereo unspecified)
  cytotoxicity at 10 µM: 10.9%

## CC(CCSc1ccccc1)N1CCN(C(=O)c2ccccc2O)CC1 (stereo unspecified)
  cytotoxicity at 10 µM: 8.97%

## Cn1cc(C2CCCN2C(=O)CCn2c(=O)oc3ccccc32)cn1 (stereo unspecified)
  cytotoxicity at 10 µM: 4.91%

## Cc1cnn(CCNC(C)C(=O)NCCc2cccs2)c1 (stereo unspecified)
  cytotoxicity at 10 µM: -9.38%

## CCN1CCOC(CNCc2c(Cl)nc3ccccn23)C1 (stereo unspecified)
  cytotoxicity at 10 µM: 0.174%

## CN(C)C(=O)CN(C)C(=O)c1csc(Br)c1
  cytotoxicity at 10 µM: 12.3%

## COCCNC(=O)N1CCCC(COc2ccccc2)C1 (stereo unspecified)
  cytotoxicity at 10 µM: 0.186%

## COc1cccc(COCC(O)CN(C)c2ccc(C)cc2C)c1 (stereo unspecified)
  cytotoxicity at 10 µM: 9.66%

## Cc1nc(NC(=O)NCCCN2CCC(C(N)=O)CC2)sc1C
  cytotoxicity at 10 µM: 0.902%

## Cc1noc(C)c1CNS(=O)(=O)N(C)Cc1ccccc1Br
  cytotoxicity at 10 µM: 17.8%

## O=C1OCCN1CCOc1nc(-c2ccccc2Cl)no1
  cytotoxicity at 10 µM: -11.3%

## NC(=O)CSCC(=O)N1CCc2cc(Cl)cc(Cl)c2C1
  cytotoxicity at 10 µM: 27.9%

## CCCc1n[nH]c(C2CN(CCn3cccn3)CCO2)n1 (stereo unspecified)
  cytotoxicity at 10 µM: -11.3%

## CC(Oc1ccccc1C(F)(F)F)C(=O)NS(=O)(=O)C(C)C (stereo unspecified)
  cytotoxicity at 10 µM: -7.19%

## CCCOCC1CCN(C(=O)Cn2ncc(N3CCCC3)cc2=O)C1 (stereo unspecified)
  cytotoxicity at 10 µM: 3.41%

## O=C(C1CCC1)N1CCN(Cc2ccc(F)cc2)[C@H]2CS(=O)(=O)C[C@H]21
  cytotoxicity at 10 µM: 1.65%

## N[C@H]1c2ccccc2C[C@@H]1NC(=O)C1CCN(Cc2ccco2)CC1
  cytotoxicity at 10 µM: -8.57%

## O=C(N[C@@H]1CCN(C(=O)C2CCOCC2)C[C@H]1O)c1ccccn1
  cytotoxicity at 10 µM: -2.88%

## Cc1nc2c(c(N[C@@H](CO)C(N)=O)n1)Cc1ccccc1OC2
  cytotoxicity at 10 µM: 2.8%

## CN(C)CCN(C)c1nc(CCc2ccccc2)nc2c1cnn2C
  cytotoxicity at 10 µM: 0.562%

## Cc1ccccc1-c1ncc(CNCc2csc(C(C)C)n2)s1
  cytotoxicity at 10 µM: 0.264%

## O=C(CCC1CCN(C(=O)c2cc[nH]c2)CC1)NCc1cccc(Cl)c1
  cytotoxicity at 10 µM: -2.11%

## C[C@@H]1CN(c2nc3c(cc2C(N)=O)CCC3)C[C@]1(C)O
  cytotoxicity at 10 µM: -0.112%

## Cc1cc(NCCc2nnc(N)s2)nc(-c2ccccc2)n1
  cytotoxicity at 10 µM: 6.9%

## CCCn1c(C)c(CC(=O)NCC(N)=O)c2c1CC(C)(C)CC2=O
  cytotoxicity at 10 µM: 2.03%

## Cc1ccc(-n2c(COCC(=O)O)nc3c(C)cccc32)nc1
  cytotoxicity at 10 µM: 2.43%

## Cc1cccc(C(C(=O)NC(C)(C)CN2CCCC2)N(C)C)c1 (stereo unspecified)
  cytotoxicity at 10 µM: -3.73%

## COc1ccccc1CNC(=O)CN(C)C(C)c1ccon1 (stereo unspecified)
  cytotoxicity at 10 µM: -4.29%

## Cc1cnn(CC2CN(Cc3nnc(-c4ccccc4)o3)CCO2)c1 (stereo unspecified)
  cytotoxicity at 10 µM: -6.61%

## O=C(CCOc1ccccc1)N1CCCC(n2cncn2)C1 (stereo unspecified)
  cytotoxicity at 10 µM: -2.95%

## CCNc1cc2c(nn1)CCN(C(=O)c1ccc3c(c1)OCO3)C2
  cytotoxicity at 10 µM: -13.5%

## CCc1ccc(C(=O)N2CCN(CCO)CC2)o1
  cytotoxicity at 10 µM: -5.22%

## CCc1nc2n(n1)CC(NCC(=O)Nc1cc(C(C)(C)C)no1)CC2 (stereo unspecified)
  cytotoxicity at 10 µM: -9.26%

## Cc1ccccc1CN(C)C(=O)CN1CCOC(Cn2cncn2)C1 (stereo unspecified)
  cytotoxicity at 10 µM: -1.07%

## CC(Cn1cccn1)NC(=O)CCC(=O)c1cccs1 (stereo unspecified)
  cytotoxicity at 10 µM: -2.39%

## N#Cc1ccc(S(=O)(=O)N2CSCC2C(=O)NCC(F)(F)F)cc1 (stereo unspecified)
  cytotoxicity at 10 µM: -7.6%

## CCc1nc(CC(=O)N2CCn3c(nnc3C(F)(F)F)C2)cs1
  cytotoxicity at 10 µM: -9.29%

## O=C(NCc1cccc2cccnc12)N1CCC(n2cncn2)CC1
  cytotoxicity at 10 µM: 0.722%

## O=C(c1cnc(-c2ccco2)s1)N1CCCC1Cn1cccn1 (stereo unspecified)
  cytotoxicity at 10 µM: -1.08%

## Cc1csc(C2CCCCN2C(=O)CN(C)Cc2ccccc2)n1 (stereo unspecified)
  cytotoxicity at 10 µM: 2.62%

## CCOC(=O)N1CCCC2(CCCNC2)C1 (stereo unspecified)
  cytotoxicity at 10 µM: 2.11%

## CN1CC(=O)N(c2cccnc2)CC12CCN(C(=O)c1cccnc1)C2 (stereo unspecified)
  cytotoxicity at 10 µM: 2.25%

## C[C@@H]1CN(Cc2cccc(F)c2)C[C@]12CCN(Cc1cccnc1)C2=O
  cytotoxicity at 10 µM: -2.6%

## CN1CCN(C[C@@H]2OC[C@H]3CN(Cc4ccsc4)CC[C@H]32)CC1
  cytotoxicity at 10 µM: -11%

## COCCN1CCC2(CC1)CC(NC(=O)COC)c1ccccc1O2 (stereo unspecified)
  cytotoxicity at 10 µM: -8.43%

## CC(C)NC(=O)C1CCC2(CCN(Cc3cnn(C)c3)CC2)C1 (stereo unspecified)
  cytotoxicity at 10 µM: 2.77%

## COCC(=O)N1CCOCC2(CCN(Cc3cccs3)C2)C1 (stereo unspecified)
  cytotoxicity at 10 µM: -6.16%

## CN(C)C(=O)N1CC2(CCN(CC3CC3)CC2)c2cc(F)ccc21
  cytotoxicity at 10 µM: -1.54%

## CNC(=O)CN1CC[C@H]2CN(C(=O)c3ccc(C)nc3)C[C@H]2C1
  cytotoxicity at 10 µM: 1.61%

## Cc1nc(CN2C[C@@H]3CN(C(=O)c4cnccn4)C[C@@H]3C2)cs1
  cytotoxicity at 10 µM: -8.97%

## O=C(Nc1ccccc1)N1C[C@@H]2C[C@H](C(=O)N3CCCC3)[C@H](C1)O2
  cytotoxicity at 10 µM: -3.29%

## CCCNc1c(NC(=O)NCCCOC)c(=O)oc2ccccc12
  cytotoxicity at 10 µM: -4.52%

Source: ChEMBL document CHEMBL4513216, “Probing the Open Global Health Chemical Diversity Library for Multistage-Active Starting Points for Next-Generation Antimalarials” (ACS Infect Dis, 2020)
